A selection: hits, their analogues and other compounds. The true share with any hit is near 0.59%.
zfTRPN1 agonist: zebrafish TRPN1 channel agonists, primary screen, cell-based, HEK293, calcium fluorescence | transient receptor potential cation channel N1 (TRPN1/NompC), Danio rerio | HEK293 zebrafish TRPN1-YFP, Fluo-8 calcium fluorescence; 100% = response to 87 µM carbachol | activation, % at 3 µM | actives 0.18% (n = 220,000) | AID 1424, 2008;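 active = activation above its plate's cutoff, the mean activation of test wells on that plate plus 3 SD, cut at about 19% in these data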
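Control set: carbachol 87 µM as high control, DMSO as low control; system: HEK293 stable line with zebrafish TRPN1-YFP; read-out: % activation versus carbachol response; detection: intracellular calcium fluorescence with Fluo-8; doses: single test compound dose, 3 µM nominal, 0.3% DMSO; schedule: dye 1 h 37 °C plus 30 min RT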
V1R ag counter: agonists of human V1a receptor, primary screen, counter-screen for OXTR agonist project, fluorescence, CHO-V1R cells. Vasopressin V1a receptor (Homo sapiens), P37288. Fluo-8 calcium fluorescence, agonist mode; 0% DMSO, 100% 3 nM vasopressin. activation, % at 3 µM. actives 0.25% (n = 320,000);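 active = activation above the mean activation of all tested compounds plus 3 SD, per screening run, cut at about 20% in these data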;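 note: signal is peak over basal fluorescence ratio across a 100 second FLIPR read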
OXTR ag: human OXTR agonists, primary screen, fluorescence, CHO-OTR cells, Fluo-8 calcium | Oxytocin receptor (Homo sapiens), P30559 | Fluo-8 calcium fluorescence; normalized: DMSO 0%, oxytocin 100% | activation, % at 3 µM | actives 0.32% (n = 320,000) | AID 2435, 2010;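 active = activation above the mean of all tested compounds plus 3 SD, cutoff set per screening run, cut at about 20% in these data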;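 note: peak over basal fluorescence ratio from a 100 s FLIPR kinetic read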
Target sequence (P30559 whole entry, looked up): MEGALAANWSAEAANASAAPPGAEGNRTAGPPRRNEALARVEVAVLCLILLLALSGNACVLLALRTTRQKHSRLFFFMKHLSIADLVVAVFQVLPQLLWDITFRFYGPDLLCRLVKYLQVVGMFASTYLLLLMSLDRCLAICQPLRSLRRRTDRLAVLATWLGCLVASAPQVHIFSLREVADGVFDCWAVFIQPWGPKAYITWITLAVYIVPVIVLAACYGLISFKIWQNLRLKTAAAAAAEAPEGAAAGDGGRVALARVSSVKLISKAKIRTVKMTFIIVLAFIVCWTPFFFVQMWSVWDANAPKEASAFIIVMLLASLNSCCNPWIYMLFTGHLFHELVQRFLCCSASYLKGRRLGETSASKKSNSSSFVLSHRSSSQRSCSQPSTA
TRPML3 ag: human TRPML3 channel agonists, primary screen, cell-based, HEK293 TRPML3-YFP, Fluo-8 calcium fluorescence, 3 µM. 100% = the carbachol control signal. actives 0.29% (n = 220,000). activation, % at 3 µM. AID 1448, 2008;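 active = activation above its plate's cutoff, the mean activation of the plate's test wells plus 3 SD, cut at about 12% in these data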
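system = HEK293 cells stably carrying human TRPML3-YFP | doses = one concentration, 3 µM nominal, 0.3% DMSO | timing = dye loading 1 h 37 °C then 30 min ambient, 125 s read | detection = Fluo-8 calcium dye fluorescence, ex 470-495, em 515-575 nm | benchmarks = high control carbachol 87 µM, low control DMSO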
OXTR potentiator: human OXTR potentiators, primary screen, fluorescence, CHO-OTR cells, Fluo-8 calcium | Fluo-8 calcium fluorescence, potentiator mode; 0% = oxytocin EC15, 100% = EC100 | activation, % at 3 µM | actives 0.061% (n = 320,000);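 active = activation above that plate's cutoff, the mean activation of tested compounds plus 3 SD, cut at about 6.6% in these data, passing the limit was not always enough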
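Dosing: Single dose, 3.0 µM nominal final compound concentration | Material: Human OTR in CHO cells | Technique: Kinetic Fluo-8 calcium fluorescence | Benchmarks: EC15 oxytocin alone as 0%, 75 nM oxytocin as 100% | Probe or stimulus: Oxytocin at about EC15, sub-maximal agonist stimulus | Incubation: Compound 6 min at room temperature before oxytocin, 100 s read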
TRPN1 counter: zebrafish TRPN1 channel agonists, counter-screen for TRPML3 agonist project, cell-based, HEK293 TRPN1-YFP, Fluo-8 calcium; shares compounds with TRPML3 ag; Fluo-8 calcium fluorescence; scaled: carbachol wells 100%, DMSO wells 0%; activation, % at 3 µM; actives 10% (n = 310);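 active = mean activation over replicates above a set limit taken from the earlier TRPN1 channel primary screen, cut at about 19% in these data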
TRPML3 ag conf: human TRPML3 channel agonists, confirmation, cell-based, HEK293 TRPML3-YFP, Fluo-8 calcium, triplicate. shares compounds with TRPML3 ag. actives 80% (n = 310). activation, % at 3 µM. AID 1526, 2009. Fluo-8 calcium fluorescence; 100% set by carbachol, 0% by DMSO;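 active = activation above a set limit derived from the earlier primary screen, cut at about 12% in these data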
OXTR agonist cf: human OXTR agonists, confirmation, fluorescence, CHO-OTR cells, triplicate; shares compounds with OXTR ag; Fluo-8 calcium fluorescence, agonist; activation, % at 3 µM; actives 20% (n = 390); AID 434963, 2010;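 active = mean activation above about 20% derived from the earlier single-dose screen, limit read from the data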;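 note: peak over minimum fluorescence ratio per well during a 100 second FLIPR read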
V1aR counter 3x: V1a receptor agonists, calcium signal, counter-screen for OXTR agonist project, triplicate, fluorescence, CHO-V1R cells; Fluo-8 calcium fluorescence; activation, % at 3 µM; AID 434991, 2010; actives 10% (n = 390); shares compounds with OXTR ag;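 active = mean activation over triplicate exceeds the hit threshold set in the earlier primary screen, cut at about 20% in these data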;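 note: peak over basal fluorescence ratio within a 100 second read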
V1aR agonist cf: V1a receptor agonists, calcium signal, confirmation, Fluo-8 calcium fluorescence, CHO-V1R cells | AID 434964, 2010 | shares compounds with V1R ag counter | actives 20% (n = 180) | agonist | activation, % at 3 µM;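 active = average activation exceeds primary screen hit cutoff, cut at about 21% in these data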;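 note: peak over basal fluorescence ratio during a 100 s FLIPR read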
OXTR ag counter: human OXTR agonists, counter-screen for V1R agonist project, fluorescence, CHO-OTR cells, triplicate | shares compounds with V1R ag counter | actives 10% (n = 180) | activation, % at 3 µM | AID 434969, 2010 | Fluo-8 calcium fluorescence;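 active = mean activation over three repeats above the cutoff from the earlier oxytocin receptor agonist screen, cut at about 20% in these data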;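 note: peak over minimum fluorescence ratio within a 100 second FLIPR read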
A number is an active result; . = inactive; / = no result shown.

SMILES	zfTRPN1 agonist	V1R ag counter	OXTR ag	TRPML3 ag	OXTR potentiator	TRPN1 counter	TRPML3 ag conf	others
CCOc1ccc(S(=O)(=O)N2CCCCC2)c(C)c1C	.	/	/	84	/	.	77
CC(=O)c1ccc(OC(=O)c2ccc(Br)o2)cc1	.	.	.	.	.	/	/
C[C@@H]1CN([C@@H](C)CO)C(=O)c2cccc(NC(=O)c3nc4ccccc4s3)c2O[C@@H]1CN(C)CC1CC1	/	.	.	/	.	/	/
COc1ccc(S(=O)(=O)N2CCCCCC2)cc1N(C)S(=O)(=O)c1ccc(C)cc1	.	.	.	55	.	.	49
CCCOc1cc(N(CC)CC)ccc1/C=C(/C#N)c1nc2ccc(C)cc2[nH]1	.	27	33	13	.	24	13
O=C(NCCCN1CCCC1=O)c1ccc(NS(=O)(=O)c2cccc([N+](=O)[O-])c2)cc1	/	.	.	/	.	/	/
CCOc1cc(/C=C2\NC(=S)N(c3c(C)n(C)n(-c4ccccc4)c3=O)C2=O)ccc1O	.	.	.	.	.	/	/
COc1cc(C)ccc1S(=O)(=O)N1CCCCCC1	.	.	.	94	.	.	34
Cc1c(O)ccc(/C(Cc2ccc3ccccc3n2)=N\O)c1O	.	.	22.4	.	.	/	/	OXTR agonist cf=.;V1aR counter 3x=.
O=C(C1=C(O)C(=O)N(CCc2ccccc2)C1c1ccncc1)c1cc2ccccc2o1 (stereo not drawn)	.	.	.	.	.	/	/
O=C(OC1CCCCC1=O)c1cccc(S(=O)(=O)N2CCOCC2)c1 (stereo not drawn)	/	.	.	/	.	/	/
Cc1cccc(NC(=S)NC(=O)CCc2ccccc2)c1	.	.	.	.	.	/	/
Cc1cc(C)n(-c2nc(C)nc(NCc3ccccc3)n2)n1	.	.	.	25	.	.	23
CN(CCOc1ccc(Cl)cc1)c1ccc(S(=O)(=O)N2CCCCC2)cn1	.	.	.	45	.	.	47
Cc1ccc(S(=O)(=O)c2c(C)nn(C(C)(C)C)c2OC(=O)C(C)(C)C)cc1	.	.	21.2	46.0	.	.	38.8	OXTR agonist cf=.;V1aR counter 3x=.
CC(C)N(C(=O)c1ccc2nc(-c3ccccc3)c(-c3ccccc3)nc2c1)C(C)C	.	.	.	83.8	.	.	104.1
O=C(N/N=C1\C2CN3CCN(C2)CC1(c1ccccc1)C3)c1ccc(F)cc1	.	.	.	.	.	/	/
CCOC(=O)N1CCN(C(=O)C(C)N(c2ccc(Oc3ccccc3)cc2)S(C)(=O)=O)CC1 (stereo not drawn)	.	.	.	.	.	/	/
O=S(=O)(C=C(c1ccccc1)c1ccccc1)c1ccccc1	.	.	.	83.3	.	.	64.2
CC12CCC(C(=O)N(CSC(=S)N/N=C\c3ccccc3O)C1=O)C2(C)C (stereo not drawn)	.	.	.	67	.	.	.
CCOc1ccc(S(=O)(=O)N2CCOCC2)c2ccccc12	/	.	.	/	.	/	/
COc1ccc(NS(=O)(=O)c2ccc(OC)c(N(C)S(=O)(=O)c3ccc(Cl)cc3)c2)cc1	.	.	.	69	.	.	34
CN(C)c1ccc(/C=N\NC(=S)SCN2C(=O)C3CCC(C)(C2=O)C3(C)C)cc1 (stereo not drawn)	.	.	.	16	.	.	.
CC1C/C(=C/c2ccncc2)C(=O)/C(=C/c2ccncc2)C1 (stereo not drawn)	.	.	.	.	.	/	/
CCOc1cccc(/C=C2\NC(=S)N(c3ccccc3)C2=O)c1O	.	.	24.4	.	.	/	/	OXTR agonist cf=.;V1aR counter 3x=.
SMILES	zfTRPN1 agonist	V1R ag counter	OXTR ag	TRPML3 ag	OXTR potentiator	TRPN1 counter	TRPML3 ag conf	others
CCOc1ccc(OCC)c(NC(=O)CSc2nnnn2CC)c1	.	.	22.5	.	.	/	/	OXTR agonist cf=.;V1aR counter 3x=.
Cc1csc(C(=O)O)c1NC(=O)c1c(Cl)cccc1Cl	/	.	.	/	.	/	/
COc1ccc(Cc2nc3ccc(C(=O)NCCc4cccc(C)n4)cc3o2)cc1	/	.	.	/	.	/	/
CN(CC(=O)O/N=C(\N)c1ccc([N+](=O)[O-])cc1)S(=O)(=O)c1ccccc1	.	.	.	.	.	/	/
Cc1nnc(-c2ccccc2)c(=O)n1/N=C/c1c(O)ccc2ccccc12	.	25.0	.	13.2	.	.	.	V1aR agonist cf=23.8;OXTR ag counter=21.6
Cc1cc(C)nc(/N=C(\N)Nc2ccc(-c3ccccc3)cc2)n1	.	.	22.6	14.6	.	21.0	.	OXTR agonist cf=.;V1aR counter 3x=.
Cc1nc(S(=O)(=O)Cc2ccccc2Cl)nc2c1CCC2	.	.	.	.	.	/	/
O=C(Nc1c(S(=O)(=O)c2ccc(Cl)cc2)csc1Br)c1ccccc1Cl	.	.	.	33	.	.	44
CC(C)(C)n1nnnc1C(c1cccnc1)N(Cc1ccccc1)Cc1ccco1 (stereo not drawn)	.	.	.	.	.	/	/
COc1ccc(/C=C2\C(=O)NC(=S)N2C(=O)c2ccc(F)cc2)cc1	.	22	20	14	.	.	.
CC(C)[C@H](NS(=O)(=O)c1ccc2c(c1)OCCO2)C(=O)OCC(=O)Nc1ccccc1Cl	.	.	.	.	.	/	/
Cc1oc2cc(O)ccc2c(=O)c1-c1ccccc1	.	.	.	.	.	/	/
